Assay results: ChEMBL document CHEMBL1129074, “Inhibitors of human immunodeficiency virus type 1 derived from gp41 transmembrane protein: structure--activity studies” (J Med Chem, 1996)
Peptide text beside a SMILES is read from it.

System: MT4
Test: Inhibitory potency of gp41 fragment against HIV-1 induced cytopathic effect in MT-4 cell assay at 20 uM
Type: functional, Homo sapiens
Settings: for inhibition at 20 µM: Homo sapiens, MT4
Procedure, shortened: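 MT4 cells (exponential growth) at 5×10^5 cells/mL infected with HIV-1 IIIB (100× TCID50) for 1 h at 37 °C, diluted 6-fold, added to serially diluted peptide in RPMI 1640/FCS medium; mock-infected controls. After 5 days at 37 °C, 5% CO2, cells lysed with Nonidet-40 and DNA content read by propidium iodide. Inhibition = restoration of infected-cell growth relative to uninfected controls; cytotoxicity measured in parallel.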

| SMILES | inhibition at 20 µM | Inhibition |
| --- | --- | --- |
| CC[C@H](C)[C@H](NC(C)=O)C(=O)N[C@@H](CCC(=O)O)C(=O)N[C@@H](C)C(=O)N[C@@H](CCC(N)=O)C(=O)N[C@@H](CCC(N)=O)C(=O)N[C@@H](CC(C)C)C(=O)N[C@@H](CC(C)C)C(=O)N[C@@H](CCC(N)=O)C(=O)N[C@@H](CC(C)C)C(=O)N[C@H](C(=O)N[C@H](C(=O)N[C@@H](Cc1c[nH]c2ccccc12)C(=O)NCC(=O)N[C@H](C(=O)N[C@@H](CCCCN)C(=O)N[C@@H](CCC(N)=O)C(=O)N[C@@H](CC(C)C)C(=O)N[C@@H](CCC(N)=O)C(=O)N[C@@H](C)C(=O)N[C@@H](CCCN=C(N)N)C(=O)N[C@H](C(=O)N[C@@H](CC(C)C)C(=O)N[C@@H](C)C(=O)N[C@H](C(=O)N[C@@H](CCC(=O)O)C(=O)N[C@@H](CCCN=C(N)N)C(=O)N[C@@H](Cc1ccc(O)cc1)C(=O)N[C@@H](CC(C)C)C(=O)N[C@@H](CCCCN)C(=O)N[C@@H](CC(=O)O)C(=O)N[C@@H](CCC(N)=O)C(=O)O)C(C)C)[C@@H](C)CC)[C@@H](C)CC)C(C)C)[C@@H](C)O (Ac-IEAQQLLQLTVWGIKQLQARILAVERYLKDQ-OH) | 28% |  |
| CC[C@H](C)[C@H](NC(=O)CNC(=O)[C@H](C)NC(=O)[C@@H](NC(=O)[C@@H](NC(=O)[C@H](C)NC(=O)[C@H](C)NC(=O)[C@H](CC(C)C)NC(=O)[C@H](CC(C)C)NC(=O)[C@H](C)NC(=O)[C@H](CCC(N)=O)NC(=O)[C@H](CCC(N)=O)NC(=O)[C@H](C)NC(=O)[C@H](CCC(=O)O)NC(=O)[C@@H](NC(=O)[C@H](C)NC(=O)[C@H](CCCN=C(N)N)NC(=O)[C@H](CC(C)C)NC(=O)[C@H](CC(C)C)NC(=O)[C@H](CC(N)=O)NC(=O)[C@H](CC(N)=O)NC(C)=O)[C@@H](C)CC)[C@@H](C)O)C(C)C)C(=O)N[C@@H](C)C(=O)N[C@@H](C)C(=O)N[C@@H](CC(C)C)C(=O)N[C@@H](CCC(N)=O)C(=O)N[C@@H](C)C(=O)N[C@@H](CCCN=C(N)N)C(=O)N[C@H](C(=O)N[C@@H](C)C(=O)N[C@@H](C)C(=O)N[C@H](C(=O)N[C@@H](CCC(=O)O)C(=O)N[C@@H](C)C(=O)N[C@@H](Cc1ccc(O)cc1)C(=O)N[C@@H](CC(C)C)C(=O)N[C@@H](C)C(=O)N[C@@H](C)C(=O)N[C@@H](CCC(N)=O)C(=O)O)C(C)C)[C@@H](C)CC (Ac-NNLLRAIEAQQALLAATVAGIAALQARIAAVEAYLAAQ-OH) | 37% |  |
| CCCCCCCCCCCCC(N)C(=O)N[C@H](C(=O)N[C@@H](CCCCN)C(=O)N[C@@H](CCC(N)=O)C(=O)N[C@@H](CC(C)C)C(=O)N[C@@H](CCC(N)=O)C(=O)N[C@@H](C)C(=O)N[C@@H](CCCN=C(N)N)C(=O)N[C@H](C(=O)N[C@@H](CC(C)C)C(=O)N[C@@H](C)C(=O)N[C@H](C(=O)N[C@@H](CCC(=O)O)C(=O)N[C@@H](CCCN=C(N)N)C(=O)N[C@@H](Cc1ccc(O)cc1)C(=O)N[C@@H](CC(C)C)C(=O)N[C@@H](CCCCN)C(=O)N[C@@H](CC(=O)O)C(=O)N[C@@H](CCC(N)=O)C(=O)O)C(C)C)[C@@H](C)CC)[C@@H](C)CC (stereo in doubt; 21) |  | 9% |
| CCCCCCCCCCCCC(N)C(=O)N[C@H](C(=O)N[C@@H](CCCCN)C(=O)N[C@@H](CCC(N)=O)C(=O)N[C@@H](CC(C)C)C(=O)N[C@@H](CCC(N)=O)C(=O)N[C@@H](C)C(=O)N[C@@H](CCCN=C(N)N)C(=O)N[C@H](C(=O)N[C@@H](CC(C)C)C(=O)N[C@@H](C)C(=O)N[C@H](C(=O)N[C@@H](CCC(=O)O)C(=O)N[C@@H](CCCN=C(N)N)C(=O)N[C@@H](Cc1ccc(O)cc1)C(=O)N[C@@H](CC(C)C)C(=O)N[C@@H](CCCCN)C(=O)N[C@@H](CC(=O)O)C(=O)N[C@@H](CCC(N)=O)C(=O)O)C(C)C)[C@@H](C)CC)[C@@H](C)CC (stereo in doubt; 22) |  | 0% |
